The text below walks through data of ChEMBL document CHEMBL1123936, “Synthesis and biological evaluation of acyclic neplanocin analogues” (1987).

≈ marks a conversion by molar mass, not a printed value.

Format in all cases: functional
The test system of assay [1] is Human alphaherpesvirus 1. As to the kind of experiment: Compound was evaluated for antiviral activity against HSV-1 reported as virus rating. The essentials:
(§1)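 CPE inhibition assay in pregrown Vero cell monolayers infected with HSV-1 (strain 377) or HSV-2 (strain HF). Virus-induced cytopathogenic effect was scored quantitatively. Virus rating weighs the degree of CPE inhibition against cytotoxicity to the host cells, following a modified Ehrlich et al. method.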

Assay [2] deals with Human alphaherpesvirus 2. As to the kind of experiment: Compound was evaluated for antiviral activity against HSV-2 reported as virus rating. The essentials: as §1
For assay [3], the system named is Human alphaherpesvirus 1. As to the kind of experiment: Compound was evaluated for antiviral activity against HSV-1 reported as ED50 value. The conditions noted are these: read-out: ED50 (the source's name). In a few lines: as §1
Assay [4] has as its system Human alphaherpesvirus 2. As to the kind of experiment: Compound was evaluated for antiviral activity against HSV-2 reported as ED50 value. The conditions noted are these: read-out: ED50 (the source's name). In a few lines: as §1
In another assay the test system is P388. As to the kind of experiment: Compound was evaluated for growth inhibition of P-388 lymphoid leukemia cells. The settings on record: Mus musculus, read-out: ED50 (the source's name). In a few lines:
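P-388 mouse lymphoid leukemia cells were seeded at 4×10^5 per tube in Fischer's medium with 10% horse serum. Twofold compound dilutions were run in duplicate tubes, stoppered, and held at a 30° angle at 37 °C for 72 h without agitation, rotated twice daily. Cells were counted by hemocytometer. Percent inhibition was taken against controls, with counts corrected for the inoculum.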

Take `Nc1ncnc2c1ncn2[C@@H]1O[C@H](CO)[C@@H](O)[C@@H]1O` [VIDARABINE]: the VR was determined as 2 with Human alphaherpesvirus 1 [1] and 1.4 with Human alphaherpesvirus 2 [2].
On to `Nc1nc(O)c2ncn(C/C=C/CO)c2n1`, for which the EC50 with Human alphaherpesvirus 1 [3] was 172 µg/mL (≈ 778 µM); in the assay on Human alphaherpesvirus 2 [4] it was 219 µg/mL (≈ 990 µM). Moreover, the VR with Human alphaherpesvirus 1 [1] is 1.5; in the assay with Human alphaherpesvirus 2 [2], 0.9.
The matching figures for `Nc1nc2c(ncn2COCCO)c(=O)[nH]1` [ACYCLOVIR]: 12.3 µg/mL (≈ 54.6 µM), 4.8 µg/mL (≈ 21.3 µM), 6.3 and 4.8.
For the molecule `Nc1ncnc2c1ncn2C/C=C/CCl`, the EC50 with P388 came to 5 µg/mL (≈ 22.4 µM).
